Results gathered from unrelated publications.
Protocols differ between the studies behind these lines. ≈ marks a conversion by molar mass, not a printed value.

Compound	target or system	test	conditions	quantity	result
CC(C)(C)c1cc(NC(=O)Nc2ccc(-c3cn4c(n3)sc3cc(OCCN5CCOCC5)ccc34)cc2)no1	HCC827	cell growth or viability	72 h	GI50	> 10 µM
CCCCn1cnc2ccc(-c3ccc(NC(=O)NC(C)(C)C)nc3)cc2c1=O	HCC827	cell growth or viability, CCK-8	72 h	IC50	3.97 µM
CN(C)CCNC(=O)c1ccc(-c2nc3ccc4[nH]ncc4c3c3c2CCCC3)c(F)c1	HCC827	cell growth or viability	72 h	GI50	1.01 µM
Cc1nc(Nc2ncc(C(=O)Nc3c(C)cccc3Cl)s2)cc(N2CC[C@H](O)C2)n1	OCI-LY19	cell growth or viability, ATP luminescence	10 µM, 72 h	inhibition	9%
O=C(Nc1cccc(Cl)c1)c1ccc(COC(Cn2ccnc2)c2ccc(Cl)cc2Cl)cc1 (centres unmarked)	Nakaseomyces glabratus	microbial growth, broth dilution		MIC80	0.25 µg/mL (≈ 0.499 µM)
Cc1n[nH]c2ccc3nc(-c4ccc(C(=O)NCCN(C)C)cc4F)c4c(c3c12)CCCCC4	HCC827	cell growth or viability	72 h	GI50	4.87 µM
COc1cc(C2=CCCc3c2ccc(OC)c3OC(C)c2ccc([N+](=O)[O-])s2)cc(OC)c1OC (centres unmarked)		tubulin polymerisation, inhibitor	20 min	IC50	> 20 µM
O=C(Nc1cccc2ccccc12)c1ccc(COC(Cn2ccnc2)c2ccc(Cl)cc2Cl)cc1 (centres unmarked)	Nakaseomyces glabratus	microbial growth, broth dilution		MIC80	8 µg/mL (≈ 15.5 µM)
CCCCn1cnc2ccc(-c3ccc(NC(=O)NCc4ccccc4)nc3)cc2c1=O	HCC827	cell growth or viability, CCK-8	72 h	IC50	0.32 µM
O=C(Nc1ccc(C(F)(F)F)cc1)c1ccc(COC(Cn2ccnc2)c2ccc(Cl)cc2Cl)cc1 (centres unmarked)	Nakaseomyces glabratus	microbial growth, broth dilution		MIC80	0.125 µg/mL (≈ 0.234 µM)
COc1cc(C2=CCCc3c2ccc(OC)c3OCc2ccc([N+](=O)[O-])s2)cc(OC)c1OC		tubulin polymerisation, inhibitor	20 min	IC50	> 20 µM
O=C(Nc1ccccc1)c1ccc(COC(Cn2ccnc2)c2ccc(Cl)cc2Cl)cc1 (centres unmarked)	Nakaseomyces glabratus	microbial growth, broth dilution		MIC80	0.25 µg/mL (≈ 0.536 µM)
COc1cc(C2=CCCc3c2ccc(OC)c3OC(C)c2cnc([N+](=O)[O-])n2C)cc(OC)c1OC (centres unmarked)		tubulin polymerisation, inhibitor	20 min	IC50	> 20 µM
CCc1nc(C(N)=O)c(Nc2ccc(N3CCC(N4CCN(C)CC4)CC3)c(OC)c2)nc1NC1CCOCC1	HCC827	cell growth or viability	72 h	GI50	0.283 µM
